Data from ChEMBL document CHEMBL4145497, “Discovery of 2-aminothiazolyl berberine derivatives as effectively antibacterial agents toward clinically drug-resistant Gram-negative Acinetobacter baumanii” (Eur J Med Chem, 2018).
≈ marks a conversion by molar mass, not a printed value. Calls of active or inactive are those of the source. The calls are words filed in the database; no cut-off is given here.

Key:
Enterococcus faecalis [1] = assay: Antibacterial activity against drug-resistant Enterococcus faecalis after 18 to 24 hrs in presence of norfloxacin by two fold dilution checkerboard method; type: functional
Acinetobacter baumannii [2] = assay: Synergistic antibacterial activity against drug-resistant Acinetobacter baumannii assessed as FIC index in presence of norfloxacin by two fold dilution checkerboard method; type: functional
Escherichia coli [3] = assay: Antibacterial activity against drug-resistant Escherichia coli after 18 to 24 hrs in presence of norfloxacin by two fold dilution checkerboard method; type: functional
Pseudomonas aeruginosa [4] = assay: Synergistic antibacterial activity against drug-resistant Pseudomonas aeruginosa assessed as FIC index in presence of norfloxacin by two fold dilution checkerboard method; type: functional
Cyberlindnera jadinii = assay: Antifungal activity against Candida utilis ATCC 9950 by CLSI two fold serial dilution method; type: functional; settings: Williopsis jadinii
Acinetobacter baumannii [5] = assay: Antibacterial activity against drug-resistant Acinetobacter baumannii at 0.7 ug/ml measured 12 hrs post 10 serial passages; type: functional, organism-based
Klebsiella pneumoniae [6] = assay: Antibacterial activity against drug-resistant Klebsiella pneumoniae after 18 to 24 hrs in presence of norfloxacin by two fold dilution checkerboard method; type: functional
Micrococcus luteus = assay: Antibacterial activity against Micrococcus luteus ATCC 4698 after 18 to 24 hrs by CLSI two fold serial dilution method; type: functional
Escherichia coli [7] = assay: Synergistic antibacterial activity against drug-resistant Escherichia coli assessed as FIC index in presence of norfloxacin by two fold dilution checkerboard method; type: functional
Enterococcus faecalis [8] = assay: Potentiation of norfloxacin-mediated antibacterial activity against drug-resistant Enterococcus faecalis assessed as norfloxacin MIC after 18 to 24 hrs by two fold dilution checkerboard method (reference value: 0.8 umol/ml); type: functional
Pseudomonas aeruginosa [9] = assay: Antibacterial activity against drug-resistant Pseudomonas aeruginosa after 18 to 24 hrs in presence of norfloxacin by two fold dilution checkerboard method; type: functional
Pseudomonas aeruginosa [10] = assay: Potentiation of norfloxacin-mediated antibacterial activity against drug-resistant Pseudomonas aeruginosa assessed as norfloxacin MIC after 18 to 24 hrs by two fold dilution checkerboard method (reference value: 1.6 umol/ml); type: functional
Staphylococcus aureus [11] = assay: Antibacterial activity against Staphylococcus aureus ATCC 25923 after 18 to 24 hrs by CLSI two fold serial dilution method; type: functional
Aspergillus flavus [12] = assay: Antifungal activity against Aspergillus flavus ATCC 204304 by CLSI two fold serial dilution method; type: functional
Saccharomyces cerevisiae = assay: Antifungal activity against Saccharomyces cerevisiae ATCC 9763 by CLSI two fold serial dilution method; type: functional
[13] = Cytotoxicity against human LO2 cells assessed as cell viability at 1.5625 to 100 ug/ml after 48 hrs by MTT assay relative to control; type: cell-based, L02; settings: read-out: Activity
How it was run: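 Human hepatocyte LO2 cells exposed to compound across a concentration range for 48 h; viability read by colorimetric MTT assay; standard deviation from three independent experiments.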

Staphylococcus aureus [14] = assay: Synergistic antibacterial activity against methicillin-resistant Staphylococcus aureus N315 assessed as FIC index in presence of norfloxacin by two fold dilution checkerboard method; type: functional
Klebsiella pneumoniae [15] = assay: Potentiation of norfloxacin-mediated antibacterial activity against drug-resistant Klebsiella pneumoniae assessed as norfloxacin MIC after 18 to 24 hrs by two fold dilution checkerboard method (reference value: 0.8 umol/ml); type: functional
DNA [16] = assay: Induction of drug-resistant Acinetobacter baumanii DNA cleavage at 50 uM after 6 hrs by ethidium bromide staining based agarose gel electrophoresis method; type: nucleic-acid assay; settings: Acinetobacter baumannii
How it was run: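 Spin-column-isolated genomic DNA from drug-resistant A. baumanii (1.31×10^-6 mol/L) was incubated with compound (50 μM) in 50 mM Tris-HCl/50 mM NaCl, pH 7.4, at 37 °C for 6 h. Agarose gel electrophoresis was run against DNA-alone and DNA-plus-buffer lanes.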

Pseudomonas aeruginosa [17] = assay: Antibacterial activity against Pseudomonas aeruginosa ATCC 27853 after 18 to 24 hrs by CLSI two fold serial dilution method; type: functional
Klebsiella pneumoniae [18] = assay: Synergistic antibacterial activity against drug-resistant Klebsiella pneumoniae assessed as FIC index in presence of norfloxacin by two fold dilution checkerboard method; type: functional
DNA [19] = assay: Inhibition of neutral red binding to drug-resistant Acinetobacter baumanii DNA up to 2.5 10^-5mol/L by UV-vis spectroscopic analysis; type: nucleic-acid assay; settings: Acinetobacter baumannii
How it was run: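 Neutral red competition with genomic DNA from drug-resistant A. baumanii, extracted by spin column after proteinase K lysis. UV-vis absorbance near 460 nm was followed as compound concentration increased in the neutral red–DNA system.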

Escherichia coli [20] = assay: Potentiation of norfloxacin-mediated antibacterial activity against drug-resistant Escherichia coli assessed as norfloxacin MIC after 18 to 24 hrs by two fold dilution checkerboard method (reference value: 1.6 umol/ml); type: functional
Escherichia coli [21] = assay: Antibacterial activity against Escherichia coli DH52 after 18 to 24 hrs by CLSI two fold serial dilution method; type: functional
Enterococcus faecalis [22] = assay: Additive antibacterial activity against drug-resistant Enterococcus faecalis assessed as FIC index in presence of norfloxacin by two fold dilution checkerboard method; type: functional
Staphylococcus aureus [23] = assay: Antibacterial activity against methicillin-resistant Staphylococcus aureus N315 after 18 to 24 hrs in presence of norfloxacin by two fold dilution checkerboard method; type: functional
Candida albicans = assay: Antifungal activity against Candida albicans ATCC 76615 by CLSI two fold serial dilution method; type: functional
Bacillus subtilis = assay: Antibacterial activity against Bacillus subtilis ATCC 21216 after 18 to 24 hrs by CLSI two fold serial dilution method; type: functional
[24] = Aqueous solubility of the compound in phosphate buffer at pH 7.4 after 3 hrs by UV detection assay; type: physicochemical
How it was run: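 Water solubility measured at physiological pH, with berberine as the control.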

Aspergillus flavus [25] = assay: Potency index, ratio of fluconazole MIC to compound MIC for antibacterial activity against Aspergillus flavus ATCC 204304; type: functional
Acinetobacter baumannii [26] = assay: Antibacterial activity against drug-resistant Acinetobacter baumannii after 18 to 24 hrs in presence of norfloxacin by two fold dilution checkerboard method; type: functional
DNA [27] = assay: Binding affinity to drug-resistant Acinetobacter baumanii DNA by UV-vis spectroscopic analysis; type: nucleic-acid assay; settings: Acinetobacter baumannii
How it was run: (§1)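 Genomic DNA was isolated from drug-resistant A. baumanii by spin-column extraction after proteinase K lysis at 70 °C. DNA concentration was taken from A260 using ε260 = 6600 L·mol−1·cm−1, expressed as phosphate molarity, and purity was checked by A260/A280 and gel. UV-vis spectra were recorded at a fixed DNA concentration of 8.12×10^-4 mol/L with increasing compound.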

Pichia norvegensis = assay: Antifungal activity against Candida mycoderma ATCC 96918 by CLSI two fold serial dilution method; type: functional
Staphylococcus aureus [28] = assay: Ratio of MIC for methicillin-resistant Staphylococcus aureus N315 in absence of norfloxacin to MIC for methicillin-resistant Staphylococcus aureus N315 in presence of norfloxacin; type: functional
Acinetobacter baumannii [29] = assay: Bactericidal activity against drug-resistant Acinetobacter baumannii assessed as reduction in number of viable bacterial load at 8 nmol/ml with in 2 hrs by time kill assay; type: functional
Staphylococcus aureus [30] = assay: Potentiation of norfloxacin-mediated antibacterial activity against methicillin-resistant Staphylococcus aureus N315 assessed as norfloxacin MIC after 18 to 24 hrs by two fold dilution checkerboard method (reference value: 0.03 umol/ml); type: functional
Acinetobacter baumannii [31] = assay: Potentiation of norfloxacin-mediated antibacterial activity against drug-resistant Acinetobacter baumannii assessed as norfloxacin MIC after 18 to 24 hrs by two fold dilution checkerboard method (reference value: 0.8 umol/ml); type: functional
Staphylococcus aureus [32] = assay: Potentiation of norfloxacin-mediated antibacterial activity against methicillin-resistant Staphylococcus aureus N315 after 18 to 24 hrs by two fold dilution checkerboard method relative to control; type: functional
Staphylococcus aureus [33] = assay: Antibacterial activity against methicillin-resistant Staphylococcus aureus N315 after 18 to 24 hrs by CLSI two fold serial dilution method; type: functional
Acinetobacter baumannii [34] = assay: Induction of membrane permeabilization in drug-resistant Acinetobacter baumannii at 0.024 umol/ml incubated for 1 hr measured up to 120 mins by propidium iodide staining-based fluorescence spectra analysis; type: functional, organism-based
Candida parapsilosis = assay: Antifungal activity against Candida parapsilosis ATCC 22019 by CLSI two fold serial dilution method; type: functional; settings: Lodderomyces parapsilosis
DNA [35] = assay: Binding affinity to drug-resistant Acinetobacter baumanii DNA assessed as hyperchromic effect up to 2.5 10^-5mol/L by UV-vis spectroscopic analysis; type: nucleic-acid assay; settings: Acinetobacter baumannii; how it was run: as §1

CCCCCCOc1c(OC)cc(/C=N/Nc2nccs2)c2c1CN1CCc3cc4c(cc3C1C2)OCO4 (stereo not drawn)
MIC (Enterococcus faecalis [1]): 15 µM | fractional inhibitory concentration index (FICI) (Acinetobacter baumannii [2]): 0.31 | MIC (Escherichia coli [3]): 30 µM | fractional inhibitory concentration index (FICI) (Pseudomonas aeruginosa [4]): 0.45 | MIC (Cyberlindnera jadinii): 120 µM (≈ 64.2 µg/mL) | Activity (Acinetobacter baumannii [5]): Active | MIC (Klebsiella pneumoniae [6]): 30 µM | MIC (Micrococcus luteus): 60 µM (≈ 32.1 µg/mL) | fractional inhibitory concentration index (FICI) (Escherichia coli [7]): 0.31 | MIC (Enterococcus faecalis [8]): 50 µM | MIC (Pseudomonas aeruginosa [9]): 25 µM | MIC (Pseudomonas aeruginosa [10]): 50 µM | MIC (Staphylococcus aureus [11]): 30 µM (≈ 16 µg/mL) | MIC (Aspergillus flavus [12]): 60 µM (≈ 32.1 µg/mL) | MIC (Saccharomyces cerevisiae): 60 µM (≈ 32.1 µg/mL) | viability at 48 h [13]: > 70.7% | fractional inhibitory concentration index (FICI) (Staphylococcus aureus [14]): 0.5 | MIC (Klebsiella pneumoniae [15]): 100 µM | Activity (DNA [16]): Active | MIC (Pseudomonas aeruginosa [17]): 60 µM (≈ 32.1 µg/mL) | fractional inhibitory concentration index (FICI) (Klebsiella pneumoniae [18]): 0.38 | inhibition (DNA [19]): Active | MIC (Escherichia coli [20]): 100 µM | MIC (Escherichia coli [21]): 60 µM (≈ 32.1 µg/mL) | fractional inhibitory concentration index (FICI) (Enterococcus faecalis [22]): 0.56 | MIC (Staphylococcus aureus [23]): 7 µM | MIC (Candida albicans): 30 µM (≈ 16 µg/mL) | MIC (Bacillus subtilis): 120 µM (≈ 64.2 µg/mL) | solubility at 3 h [24]: 1420 µg/mL (≈ 2660 µM) | Ratio (Aspergillus flavus [25]): 14 | MIC (Acinetobacter baumannii [26]): 0.5 µM | K (DNA [27]): 2.54 ×10³ L/mol | MIC (Pichia norvegensis): 30 µM (≈ 16 µg/mL) | Ratio (Staphylococcus aureus [28]): 4 | Activity (Acinetobacter baumannii [29]): >3 deltalog10CFU/ml | MIC (Staphylococcus aureus [30]): 6 µM | MIC (Acinetobacter baumannii [31]): 50 µM | fold change (FC) (Staphylococcus aureus [32]): 4 | MIC (Staphylococcus aureus [33]): 7 to 30 µM (≈ 3.74 to 16 µg/mL) | Activity (Acinetobacter baumannii [34]): Active | MIC (Candida parapsilosis): 4 µM (≈ 2.14 µg/mL) | Activity (DNA [35]): Active

COc1cc(/C=N/Nc2nccs2)c2c(c1OCc1ccc(Cl)cc1Cl)CN1CCc3cc4c(cc3C1C2)OCO4 (stereo not drawn)
MIC (Cyberlindnera jadinii): 210 µM (≈ 128 µg/mL) | Activity (Acinetobacter baumannii [5]): Active | MIC (Micrococcus luteus): 110 µM (≈ 67 µg/mL) | MIC (Staphylococcus aureus [11]): 110 µM (≈ 67 µg/mL) | MIC (Aspergillus flavus [12]): 420 µM (≈ 256 µg/mL) | MIC (Saccharomyces cerevisiae): 840 µM (≈ 512 µg/mL) | viability at 48 h [13]: > 80.5% | MIC (Pseudomonas aeruginosa [17]): 210 µM (≈ 128 µg/mL) | MIC (Escherichia coli [21]): 840 µM (≈ 512 µg/mL) | MIC (Candida albicans): 420 µM (≈ 256 µg/mL) | MIC (Bacillus subtilis): 210 µM (≈ 128 µg/mL) | solubility at 3 h [24]: 1900 µg/mL (≈ 3120 µM) | MIC (Pichia norvegensis): 420 µM (≈ 256 µg/mL) | Activity (Acinetobacter baumannii [29]): >3 deltalog10CFU/ml | Activity (Acinetobacter baumannii [34]): Active | MIC (Candida parapsilosis): 7 µM (≈ 4.27 µg/mL)
